Measured values: ChEMBL document CHEMBL4680153, “New Spisulosine Derivative promotes robust autophagic response to cancer cells” (Eur J Med Chem, 2020)
Active and inactive are the calls of the source. No cut-off for these calls is given here.

Key:
[1] = system: DLD-1; test: Induction of autophagy in human DLD-1 cells assessed as increase in Beclin expression at 10 uM measured upto 6 hrs by Western blot analysis; assay type: functional, cell-based; conditions: time hrs <=6
How it was run: (§1)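 DLD-1 cells were treated with 10 μM compound or vehicle for the indicated times. Equal protein from NP-40 lysates was run on 15% SDS-PAGE and transferred to PVDF. Immunoblots for Beclin-1, Atg3, Atg5 and Atg7 were developed by chemiluminescence.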

[2] = system: DLD-1; test: Induction of autophagy in human DLD-1 cells assessed as reduction in cell viability at 7.5 uM incubated for 24 hrs in presence of Bafilomycin-A1 by crystal violet staining based phase contrast microscopic analysis; assay type: functional
[3] = system: DLD-1; test: Induction of apoptosis in human DLD-1 cells assessed as increase in PARP cleavage at 5 to 7.5 uM by Western blot analysis; assay type: functional, cell-based; conditions: dose 5-7.5 µM
How it was run: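 DLD-1 cells were treated at 7.5 μM for 18 h and lysed in NP-40 buffer containing protease and phosphatase inhibitors. Protein was quantified by BCA, and equal amounts were run on 15% SDS-PAGE and transferred to PVDF. Cleaved PARP was probed and detected by enhanced chemiluminescence.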

[4] = system: SW-620; test: Antiproliferative activity against human SW-620 cells assessed as reduction in cell growth incubated for 48 hrs by SRB assay; assay type: functional, cell-based; conditions: SW-620, 48 h
How it was run: (§2)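 Colon cancer lines and CCD-18Co normal colon fibroblasts, early passage, plated at 40% confluency and incubated overnight. They were then treated with varying concentrations for 48 h. The SRB read-out was absorbance at 510 nm, and IC50 was taken as the half-maximal proliferation-inhibitory concentration.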

[5] = system: DLD-1; test: Antiproliferative activity against human DLD-1 cells assessed as reduction in cell growth incubated for 48 hrs by SRB assay; assay type: functional, cell-based; conditions: DLD-1, 48 h; how it was run: as §2
[6] = system: NCI-H358; test: Antiproliferative activity against human NCI-H358 cells assessed as reduction in cell growth at 10 uM incubated for 48 hrs by SRB assay relative to control; assay type: functional
How it was run: (§3)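 Early-passage cells plated at 40% confluency and left overnight, then exposed to 10 μM compound for 48 h. Growth was measured by sulforhodamine B staining, with absorbance at 510 nm. Percent growth inhibition was calculated against untreated cells.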

[7] = system: DLD-1; test: Induction of autophagy in human DLD-1 cells assessed as reduction in cell viability at 7.5 uM incubated for 24 hrs by crystal violet staining based phase contrast microscopic analysis; assay type: functional
[8] = system: DLD-1; test: Induction of vacuole formation in human DLD-1 cells assessed as increase in cellular granularity at 7.5 uM incubated for 18 hrs by FACS analysis; assay type: functional, cell-based
How it was run: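 DLD-1 cells were given vehicle or 7.5 μM compound for 18 h. Cell size (forward scatter) and granularity (side scatter) were then read by flow cytometry.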

[9] = system: MDA-MB-231; test: Antiproliferative activity against human MDA-MB-231 cells assessed as reduction in cell growth at 10 uM incubated for 48 hrs by SRB assay relative to control; assay type: functional; how it was run: as §3
[10] = system: HT-29; test: Antiproliferative activity against human HT-29 cells assessed as reduction in cell growth at 10 uM incubated for 48 hrs by SRB assay relative to control; assay type: functional; how it was run: as §3
[11] = system: CCD-18Co; test: Antiproliferative activity against human CCD-18Co cells assessed as reduction in cell growth incubated for 48 hrs by SRB assay; assay type: cell-based; how it was run: as §2
[12] = system: HT-29; test: Antiproliferative activity against human HT-29 cells assessed as reduction in cell growth incubated for 48 hrs by SRB assay; assay type: functional, cell-based; conditions: HT-29, 48 h; how it was run: as §2
[13] = system: DLD-1; test: Induction of autophagy in human DLD-1 cells assessed as vacuole formation at 5 uM measured upto 6 hrs by TEM analysis; assay type: functional, cell-based; conditions: time hrs <=6
How it was run: (§4)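 DLD-1 cells were treated at 5 μM for 6 h, fixed in 2.5% glutaraldehyde in phosphate buffer (pH 7.4) and post-fixed in 1% OsO4. Samples were dehydrated through ethanol and embedded in Spurr resin, and ultrathin sections were stained with uranyl acetate and lead citrate. Sections were viewed by TEM at 80 kV, with at least 200 cells per set across 4 grids.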

[14] = system: DLD-1; test: Induction of apoptosis in human DLD-1 cells assessed as early apoptotic cells at 7.5 uM incubated for 18 hrs by Annexin V-FITC and propidium iodide staining based flow cytometry analysis (reference value: 4.95 %); assay type: functional
[15] = system: DLD-1; test: Induction of autophagy in human DLD-1 cells assessed as increase in Atg5 expression at 10 uM measured upto 6 hrs by Western blot analysis; assay type: functional, cell-based; conditions: time hrs <=6; how it was run: as §1
[16] = system: SW48; test: Antiproliferative activity against human SW48 cells assessed as reduction in cell growth incubated for 48 hrs by SRB assay; assay type: functional, cell-based; conditions: SW48, 48 h; how it was run: as §2
[17] = system: DLD-1; test: Induction of autophagy in human DLD-1 cells assessed as increase in LC3B-I to LC3B-II conversion at 7.5 uM incubated for 18 hrs by Western blot analysis; assay type: functional, cell-based
How it was run: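 Vehicle or 7.5 μM compound was applied to DLD-1 cells for 18 h. Cells were lysed in NP-40 with inhibitors and equal protein was resolved on 15% SDS-PAGE and blotted to PVDF. Blots were probed for LC3A/B, with GAPDH as reference, and detected by ECL.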

[18] = system: DLD-1; test: Induction of autophagy in human DLD-1 cells assessed as nuclear damage at 5 uM measured upto 6 hrs by TEM analysis; assay type: functional, cell-based; conditions: time hrs <=6; how it was run: as §4
[19] = system: DLD-1; test: Induction of autophagy in human DLD-1 cells assessed as vacuole formation at 7.5 uM incubated for 20 hrs by MDC staining based confocal microscopy; assay type: functional, cell-based
How it was run: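 DLD-1 cells were incubated with drug for 20 h and then labeled with monodansylcadaverine in PBS for 20 min at 37°C in the dark. After washing, cells were imaged at once by confocal microscopy (excitation 390 nm, emission 460 nm).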

[20] = system: MCF7; test: Antiproliferative activity against human MCF7 cells assessed as reduction in cell growth at 10 uM incubated for 48 hrs by SRB assay relative to control; assay type: functional; how it was run: as §3
[21] = system: LoVo; test: Antiproliferative activity against human LoVo cells assessed as reduction in cell growth incubated for 48 hrs by SRB assay; assay type: functional, cell-based; how it was run: as §2
[22] = system: DLD-1; test: Induction of apoptosis in human DLD-1 cells assessed as late apoptotic cells at 7.5 uM incubated for 18 hrs by Annexin V-FITC and propidium iodide staining based flow cytometry analysis (reference value: 5.7 %); assay type: functional
[23] = system: DLD-1; test: Induction of apoptosis in human DLD-1 cells assessed as necrotic cells at 7.5 uM incubated for 18 hrs by Annexin V-FITC and propidium iodide staining based flow cytometry analysis (reference value: 4.1 %); assay type: functional
[24] = system: DLD-1; test: Induction of autophagy in human DLD-1 cells assessed as increase in Atg7 expression at 10 uM measured upto 6 hrs by Western blot analysis; assay type: functional, cell-based; conditions: time hrs <=6; how it was run: as §1
[25] = system: DLD-1; test: Antiproliferative activity against human DLD-1 cells assessed as reduction in cell growth at 10 uM incubated for 48 hrs by SRB assay relative to control; assay type: functional; how it was run: as §3
[26] = system: A549; test: Antiproliferative activity against human A549 cells assessed as reduction in cell growth at 10 uM incubated for 48 hrs by SRB assay relative to control; assay type: functional; how it was run: as §3
[27] = system: COLO 205; test: Antiproliferative activity against human COLO 205 cells assessed as reduction in cell growth incubated for 48 hrs by SRB assay; assay type: functional, cell-based; conditions: COLO 205, 48 h; how it was run: as §2
[28] = system: DLD-1; test: Induction of autophagy in human DLD-1 cells assessed as increase in LC-3 punta formation at 1 to 5 uM incubated for 6 hrs by based confocal microscopy; assay type: functional, cell-based; conditions: dose 1-5 µM
How it was run: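 DLD-1 cells were grown overnight on coverslips and treated with vehicle or compound for 6 h. They were fixed in 4% paraformaldehyde, permeabilized with 0.1% Triton X-100 and blocked in 2% BSA. Primary antibody was applied overnight at 4°C, then fluorescent secondary for 2 h with a DAPI counterstain. LC3 puncta were imaged by confocal microscopy with a 63× oil objective.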

[29] = system: DLD-1; test: Induction of autophagy in human DLD-1 cells assessed as increase in Atg3 expression at 10 uM measured upto 6 hrs by Western blot analysis; assay type: functional, cell-based; conditions: time hrs <=6; how it was run: as §1
[30] = system: DLD-1; test: Induction of autophagy in human DLD-1 cells assessed as mitochondrial damage at 5 uM measured upto 6 hrs by TEM analysis; assay type: functional, cell-based; conditions: time hrs <=6; how it was run: as §4
[31] = system: DLD-1; test: Induction of autophagy in human DLD-1 cells assessed as vacuole formation at 7.5 uM incubated for 24 hrs in presence of Bafilomycin-A1 by phase contrast microscopic analysis; assay type: functional, cell-based
How it was run: (§5)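 DLD-1 cells received vehicle, 7.5 μM compound alone, or compound plus 100 nM bafilomycin A1 pretreatment for 24 h. Cells were then examined by phase-contrast microscopy.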

[32] = system: DLD-1; test: Induction of autophagy in human DLD-1 cells assessed as vacuole formation at 7.5 uM incubated for 24 hrs by phase contrast microscopic analysis; assay type: functional, cell-based; how it was run: as §5
[33] = system: DLD-1; test: Induction of apoptosis in human DLD-1 cells assessed as viable cells at 7.5 uM incubated for 18 hrs by Annexin V-FITC and propidium iodide staining based flow cytometry analysis (reference value: 85.2 %); assay type: functional; conditions: read-out: Activity

Compound: CCCCCCCCCCCCCC[C@H](O)[C@@H](N)Cc1ccc(OC)cc1
- Activity [1]: Active
- Activity [2]: inactive
- Activity [3]: inactive
- IC50 [4]: 1860 nM
- IC50 [5]: 4.46 µM
- inhibition at 10 µM [6]: 90.4%
- Activity [7]: Active
- Activity [8]: Active
- inhibition at 10 µM [9]: 96.8%
- inhibition at 10 µM [10]: 97.7%
- IC50 [11]: > 10 µM
- IC50 [12]: 4.15 µM
- Activity [13]: Active
- Activity [14]: 0.46%
- Activity [15]: Active
- IC50 [16]: 3.14 µM
- Activity [17]: Active
- Activity [18]: inactive
- Activity [19]: Active
- inhibition at 10 µM [20]: 89.3%
- IC50 [21]: 3.33 µM
- Activity [22]: 0.8%
- Activity [23]: 5%
- Activity [24]: Active
- inhibition at 10 µM [25]: 97.3%
- inhibition at 10 µM [26]: 94.8%
- IC50 [27]: 2030 nM
- Activity [28]: Active
- Activity [29]: Active
- Activity [30]: inactive
- Activity [31]: inactive
- Activity [32]: Active
- viability at 7.5 µM [33]: 93.6%
